# S1P3 antagonist: antagonists of human S1P3 receptor; 0.27% of 170,000 active; Q99500; inhibition, % at 4.98 µM; CHO S1P3 NFAT-BLA reporter, FRET fluorescence, antagonist mode;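 active = inhibition above the plate cutoff, the mean inhibition of test wells on that plate plus 3 SD, cut at about 28% in these data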;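 note: cells challenged with S1P at its EC80 of 0.8 µM; blue over green emission ratio from cleaved BLA substrate after 4 h stimulation; 0% = S1P-stimulated wells and 100% = unstimulated DMSO-only wells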
# S1P4 agonist: human S1P4 receptor agonism. O95977. S1P4-expressing cell line, agonist reporter assay. activation, % at 4.98 µM. 0.35% of 220,000 active. AID 1509; in the data active = activation above about 11%;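 note: 0% = DMSO vehicle and 100% = reference agonist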
# Target sequence (O95977 whole entry, looked up): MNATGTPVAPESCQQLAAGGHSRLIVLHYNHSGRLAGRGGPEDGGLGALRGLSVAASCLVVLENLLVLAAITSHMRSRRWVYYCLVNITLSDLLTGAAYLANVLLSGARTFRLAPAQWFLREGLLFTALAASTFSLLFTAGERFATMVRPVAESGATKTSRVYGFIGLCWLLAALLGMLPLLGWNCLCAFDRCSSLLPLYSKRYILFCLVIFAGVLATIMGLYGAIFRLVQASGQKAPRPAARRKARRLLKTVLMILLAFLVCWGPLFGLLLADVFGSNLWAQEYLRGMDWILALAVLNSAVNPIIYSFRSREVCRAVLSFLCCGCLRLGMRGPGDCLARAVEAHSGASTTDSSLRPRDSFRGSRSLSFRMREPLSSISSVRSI
# S1P4 antagonist: human S1P4 receptor antagonism. O95977. S1P4-expressing cells, antagonist mode, reporter read-out. inhibition, % at 4.98 µM. 0.26% of 220,000 active; in the data active = inhibition above about 29%;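 note: 0% = wells stimulated with agonist and 100% = vehicle wells without agonist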
# Lmaj promast: reduces viability of Leishmania major promastigotes; inhibition, % at 10 µM; resazurin fluorescence viability; 9% of 200,000 active; in the data active = inhibition above about 50%;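 note: promastigotes grown with compound for 44 hours at 28 °C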
# MDM2 E3 inh: Mdm2 E3 ligase (human) inhibition; Q00987; cell-based MDM2 ubiquitination luciferase reporter, 2 h; 0 = plate control, 100 = twice control, blank-subtracted; signal enhancement, % at 5 µM; 0.11% of 210,000 active; AID 1230;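 active = signal enhancement of 30% or more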;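 note: luminescence tracks abundance of the self-degrading MDM2-luciferase fusion protein; higher signal means inhibition of MDM2 E3 ligase activity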
#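 Assay system: stable mammalian line carrying autodegrading MDM2–luciferase fusion reporter; amount: 2000 cells seeded into each well; buffer or medium: DMEM; benchmarks: plate control and blank wells; signal: luciferase luminescence; timing: 2 h compound exposure at 37 °C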
# Active calls of the source: *; . = no result shown. This is one part of a sample in which hits are shown more often than they occur.
SMILES,S1P3 antagonist,S1P4 agonist,S1P4 antagonist,Lmaj promast,MDM2 E3 inh
COC(=O)c1ccc(/C=N/Nc2nc(N3CCCCC3)nc(N3CCCCC3)n2)cc1,-13.3,2.2,-7.5,77.5*,-28.6
O=C(Nc1nccs1)c1cn(-c2ccccc2)nc1-c1ccncc1,-0.9,-0.6,8.3,4.7,-28.3
COc1ccc2cc(CN(CCc3ccccc3)Cc3nnnn3CC3CCCO3)c(=O)[nH]c2c1 (stereo not given),-10.6,1.3,-7.1,99.6*,-15.4
COc1cccc(/C=C/C(=O)c2ccc(NC3=NCCCS3)cc2)c1,-12.8,1.7,-3.3,99.0*,-11.4
Oc1ccccc1-c1nc2cnccn2c1Nc1ccc2c(c1)OCCO2,.,-0.5,-6.3,77.2*,-4.0
O/C(=C\c1nc2ccccc2nc1/C=C(\O)c1ccccc1)c1ccccc1,-14.3,-0.2,6.6,98.1*,-15.0
CCOC(=O)N1CCc2c(sc3nc4n(c(=O)c23)N=C(c2ccc(OC)cc2)CS4)C1,-5.2,-1.5,-2.4,.,-22.9
Cc1cc(C)c(S(=O)(=O)N2CCC(C(=O)NCc3ccco3)CC2)c(C)c1,.,-2.0,-4.8,-3.2,-16.1
N#C/C(=C\C=C\c1ccccc1)C(=O)NCc1cccnc1,-0.4,-1.0,-7.7,49.4,-3.0
Cc1nn(C)c(Cl)c1S(=O)(=O)N1CCC(CO)(CCc2ccccc2)CC1,-5.9,2.5,-2.1,-1.6,-0.5
CC(C)(C)C(=O)N1CCN(c2nc3ccccc3o2)CC1,-5.3,2.2,-10.5,4.6,3.8
O=C(Nc1ncccc1Cl)c1ccccc1F,-2.0,-1.0,0.4,72.2*,-4.5
N#C/C(=C/c1ccco1)c1nc2ccccc2s1,-3.1,0.5,0.0,57.0*,-15.1
COc1ccc(S(=O)(=O)Nc2nc3ccccc3nc2Nc2ccc3c(c2)OCO3)cc1,-10.2,-0.6,-6.9,5.4,6.4
CCOC(=O)C1CCCCN1Cc1ccccc1C(F)(F)F (stereo not given),3.5,-0.7,1.7,-6.0,1.7
CCOC(=O)C(C)N1C(=O)S/C(=C/c2ccc3c(c2)n(C)c(=O)n3C)C1=O (stereo not given),-12.4,-0.3,2.2,67.4*,11.4
CC(C)NCC(O)COC1C2CC3CC(C2)CC1C3 (stereo not given),-2.3,2.9,-11.7,3.2,-8.7
O=S(=O)(c1ccc2c(c1)nc(COc1ccc(Cl)cc1)n2CC1CCCO1)N1CCOCC1 (stereo not given),-16.8,-0.4,1.1,7.4,-13.5
Cc1occc1C(=O)NNC(=O)COc1ccc(Br)cc1Br,-10.1,0.8,-7.8,-4.8,0.5
CC(C)Nc1ccc(Nc2ccnc3cc4ccccc4cc23)cc1,5.3,-0.5,-90.2,.,-7.7
Cc1ccc(NC(=S)N2CCCC(c3nc4ccccc4[nH]3)C2)cc1 (stereo not given),-9.7,1.5,-9.2,88.7*,-45.4
O=C(NC1CC1)C1CCN(C2CCN(C(=O)/C=C/c3cccs3)CC2)CC1,-14.5,0.8,3.1,87.5*,-48.5
CN(C)CCCN1C(=O)c2cccc3c(Br)ccc(c23)C1=O,15.8,0.2,-34.1,99.6*,-8.1
CCOC(=O)C1=C(C)N=C2c3ccccc3C(=O)C2C1c1ccc(Cl)cc1 (stereo not given),.,-1.4,3.8,96.2*,-16.8
COCCNCCCOc1ccc(C(C)(C)c2ccccc2)cc1,-7.5,-0.4,-20.9,98.6*,-7.4
SMILES,S1P3 antagonist,S1P4 agonist,S1P4 antagonist,Lmaj promast,MDM2 E3 inh
CCN(CC)CC(C)(C)NS(=O)(=O)c1ccc(Cl)cc1,-5.7,2.0,-2.5,70.8*,-10.8
CC(C)c1ccc(Nc2nnns2)cc1,11.7,0.6,-2.7,.,0.3
COc1ccc(C(=O)Nc2ccc(S(=O)(=O)N3CCCCC3)cc2)cc1,.,-0.7,-0.6,9.2,-8.6
Cc1cccnc1NC(=O)c1ccccc1-c1ccccc1C(=O)Nc1ncccc1C,9.2,1.9,-13.4,5.2,9.0
CN(C)CCCN(C(=O)c1ccc2c(c1)CCCC2)c1nc2c(F)cccc2s1,-19.2,2.5,8.5,28.6,-6.0
COC(=O)c1ccc(N)c(N=CC2=C(O)CC(C)(C)CC2=O)c1,-6.9,0.0,-0.3,-2.2,-9.4
CC1=Nc2cc(C(=O)NCc3ccco3)ccc2Sc2ccc(C)cc21,-0.9,0.2,-2.9,59.2*,1.1
O=C1NC(=O)C(c2cn(-c3ccccc3)nc2-c2ccc(F)cc2)N1 (stereo not given),.,-1.0,-9.0,-1.9,3.9
Cn1nnnc1SC(C(=O)Nc1cccc(C(F)(F)F)c1)c1ccccc1 (stereo not given),3.2,1.1,-23.9,61.5*,-3.8
O=C(/C=C/c1ccc(Cl)cc1)NCc1ccco1,-2.5,-0.9,-17.0,51.0*,4.2
CON(c1nc(N(C)C)nc(N(C)C)n1)S(=O)(=O)c1ccccc1Cl,.,-0.8,2.2,64.6*,-3.0
Cn1c(=O)c(=O)n(C)c2cc(S(=O)(=O)N3CCN(C4CCCCC4)CC3)ccc21,.,-0.1,0.2,-2.2,-13.5
CCOC(=O)c1cnc2c(OC)cccc2c1N1CCN(c2ccccc2OC)CC1,11.4,0.6,13.5,62.8*,-20.3
NS(=O)(=O)c1ccc(CCNc2ncnc3sccc23)cc1,-28.9,3.8,-34.8,22.7,-19.1
Cc1c(/C=N/NC(=O)CNc2ccccc2)c2ccccn2c1C(=O)c1ccccc1,0.8,-1.6,-4.6,1.7,-10.2
COC(=O)c1cccc(OCC(O)Cn2ccnc2)c1 (stereo not given),-17.2,-0.7,-15.1,-0.3,-8.5
CCOc1ccccc1Nc1nc(-c2sc(NC(=O)c3ccccc3)nc2C)cs1,.,0.6,1.1,100.1*,-9.6
COc1cccc(/C=N/NC(=O)C(=O)N2CCCC2)c1O,.,1.7,4.7,53.2*,-0.8
Cc1ccc(NC(=O)CSc2nnc(-c3n[nH]c4ccccc34)n2-c2ccccc2)c(C)c1,3.6,-2.1,-11.0,53.4*,-5.9
CC(C)NC(=O)NC(=O)COc1ccc(Br)cc1Br,-14.9,-0.2,-8.6,67.3*,-13.7
COc1ccc(NC(=O)CSc2nc3ccccc3cc2Cc2ccccc2)cc1,.,-0.6,-11.6,4.3,-12.8
CC(NC1CCCC1)c1ccccc1 (stereo not given),-5.8,-1.1,4.6,-5.4,-2.7
O=c1[nH][nH]c(-c2ccccc2O)c1C(C[N+](=O)[O-])c1ccc(Br)cc1 (stereo not given),-23.6,0.2,21.9,100.4*,-9.8
COCc1ccc(C(=O)N2CCCC(C(=O)c3cc(F)ccc3F)C2)s1 (stereo not given),7.8,0.7,0.8,-6.0,-6.7
COCCN1Cc2cccc(C(=O)N3CCN(c4cc(C)ccc4C)CC3)c2C1=O,29.8,0.6,9.4,9.9,-4.1
SMILES,S1P3 antagonist,S1P4 agonist,S1P4 antagonist,Lmaj promast,MDM2 E3 inh
CN(C)c1cc(-c2ccc([N+](=O)[O-])cc2)oc(=O)c1Cl,-3.5,0.5,-18.5,.,-12.0
COc1ccc(C(CC(=O)Nc2ccccc2OC)n2cccc2)cc1 (stereo not given),-8.2,0.0,-13.4,54.4*,-7.0
COc1ccc(NS(=O)(=O)c2cc(NC(=O)c3ccco3)ccc2N2CCCC2)cc1,-7.8,-0.4,-1.9,82.3*,12.9
CC(C)n1c(=S)[nH]c2c1c(=O)[nH]c(=O)n2C,-7.6,-0.8,17.2,-3.7,-7.6
CCN(CCC(=O)Nc1cc([N+](=O)[O-])ccc1OC)Cc1ccccc1,7.4,0.2,12.9,67.4*,-2.8
CCc1nc2ccccc2n1CC(O)COCC1CC=CCC1 (stereo not given),9.2,0.5,5.2,4.4,-16.7
CCN(CC(O)COc1ccc(OCC(O)CN(CC)C2CCCCC2)cc1)C1CCCCC1 (stereo not given),.,0.6,-14.8,100.0*,-12.2

# Source: PubChem (several laboratories)
